Seven compounds from ChEMBL document CHEMBL1128288, “7-Azetidinylquinolones as antibacterial agents. 3. Synthesis, properties and structure-activity relationships of the stereoisomers containing a 7-(3-amino-2-methyl-1-azetidinyl) moiety” (J Med Chem, 1995) can be followed below.

≈ marks a conversion by molar mass, not a printed value.

One data set deals with Morganella morganii. The data set can be described thus: In vitro antibacterial activity measured as minimum inhibitory concentration was evaluated on morganella morganii ATCC 8019 (Mm). It is filed as functional. The note with it: Morganella morganii, ATCC 8019; read-out: MIC. The procedure, abridged: (§1)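 Serial 2-fold agar dilution in Mueller Hinton medium, run side by side with reference quinolones. Inoculum 10^5 cfu/mL; compound range 0.007–16 µg/mL.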

Data set [1] has as its system Staphylococcus epidermidis. The experiment in a line: In vitro antibacterial activity measured as minimum inhibitory concentration was evaluated on Staphylococcus epidermidis ATCC 155-1 (Se). It counts as functional. The note with it: Staphylococcus epidermidis, ATCC 155-1; read-out: MIC. An outline of the steps: as §1
The next data set relates to Bacillus subtilis. The experiment in a line: In vitro antibacterial activity measured as minimum inhibitory concentration was evaluated on Bacillus subtilis ATCC 6633(Bs). It is filed as functional. The following applies: Bacillus subtilis, ATCC 6633; read-out: MIC. The procedure, abridged: as §1
A further data set has as its system Bacillus cereus. The experiment in a line: In vitro antibacterial activity measured as minimum inhibitory concentration was evaluated on Bacillus cereus ATCC 11778 (Bc). It counts as functional. The following applies: Bacillus cereus, ATCC 11778; read-out: MIC. The procedure, abridged:
as §1

Another data set deals with Klebsiella pneumoniae. The data set can be described thus: In vitro antibacterial activity measured as minimum inhibitory concentration was evaluated on klebsiella pneumoniae ATCC 10031 (Kp). It counts as functional. The following applies: Klebsiella pneumoniae, ATCC 10031; read-out: MIC. An outline of the steps:
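Serial 2-fold agar dilution in Mueller Hinton medium, run side by side with reference quinolones.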

The subject of data set [2] is Escherichia coli. The experiment in a line: In vivo efficacy as ED50 against Escherichia coli HM-42 by oral administration in mice. It is filed as functional. The following applies: Escherichia coli, po; read-out: ED50. An outline of the steps:
(§2)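 Mice, 4 groups of 10, infected intraperitoneally with slightly more than the LD100 of the organism. A single oral dose was given immediately after infection, with four doses (one per group) chosen from in vitro activity. Survival was scored after one week. ED50 (total dose, mg/kg, protecting 50%) was interpolated among group survival rates.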

Another data set relates to Proteus vulgaris. The data set can be described thus: In vitro antibacterial activity measured as minimum inhibitory concentration was evaluated on proteus vulgaris ATCC 8427 (Pv). It counts as functional. The following applies: Proteus vulgaris, ATCC 8427; read-out: MIC. An outline of the steps: as §1
Data set [3] concerns Staphylococcus aureus. The data set can be described thus: In vivo efficacy as ED50 against Staphylococcus aureus HS-93 by oral administration in mice. It counts as functional. The note with it: Staphylococcus aureus, po; read-out: ED50. An outline of the steps: as §2
A further data set has as its system Enterobacter cloacae. The experiment in a line: In vitro antibacterial activity measured as minimum inhibitory concentration, was evaluated on Enterobacter cloacae ATCC 23355 (Ecl). It is filed as functional. The following applies: Enterobacter cloacae, ATCC 23355; read-out: MIC.
For data set [4], the system named is Pseudomonas aeruginosa. The experiment in a line: In vivo efficacy as ED50 against Pseudomonas aeruginosa HS-116 by oral administration in mice. It counts as functional. The note with it: Pseudomonas aeruginosa, po; read-out: ED50. An outline of the steps:
as §2

The subject of data set [5] is Escherichia coli. The data set can be described thus: In vitro antibacterial activity measured as minimum inhibitory concentration, was evaluated on Escherichia coli ATCC 23559(Ec). The note with it: Escherichia coli, ATCC 23559; read-out: MIC. It counts as functional. An outline of the steps:
as §1

For data set [6], the system named is Staphylococcus aureus. The experiment in a line: In vitro antibacterial activity measured as minimum inhibitory concentration was evaluated on Staphylococcus aureus ATCC 25178 (Sa). It counts as functional. The following applies: Staphylococcus aureus, ATCC 25178; read-out: MIC. An outline of the steps: as §1
A further data set has as its system Enterococcus faecalis. The data set can be described thus: In vitro antibacterial activity measured as minimum inhibitory concentration was evaluated on Streptococcus faecalis ATCC 10541 (Sf). The following applies: Enterococcus faecalis, ATCC 10541; read-out: MIC. It is filed as functional. The procedure, abridged:
as §1

For data set [7] the following is noted: mouse, in vivo, po, 50 mg/kg.
In data set [8] the test system is Pseudomonas aeruginosa. The experiment in a line: In vitro antibacterial activity measured as minimum inhibitory concentration was evaluated on Pseudomonas aeruginosa ATCC 10145 (Pa). It counts as functional. The note with it: Pseudomonas aeruginosa, ATCC 10145; read-out: MIC. An outline of the steps: as §1

For orientation: MIC means the lowest concentration that inhibits growth of the organism. What is called ED50 is the midpoint of the dose-response relation. As usually defined, the AUC is concentration integrated over time. Low readings indicate less exposure, high ones more exposure.

Take `CC1C(N)CN1c1c(F)cc2c(=O)c(C(=O)O)cn(C3CC3)c2c1Cl` (stereo not given): the MIC in the data set on Morganella morganii was determined as 0.03 µg/mL (≈ 0.082 µM); in [1], 0.03 µg/mL (≈ 0.082 µM); with Bacillus subtilis, 0.03 µg/mL (≈ 0.082 µM); in the data set with Bacillus cereus, 0.03 µg/mL (≈ 0.082 µM); in the data set on Klebsiella pneumoniae, 0.015 µg/mL (≈ 0.041 µM); in the data set with Proteus vulgaris, 0.03 µg/mL (≈ 0.082 µM). Also, the minimum inhibitory concentration (MIC) was determined as 0.03 µg/mL (≈ 0.082 µM) in the data set with Enterobacter cloacae, 0.015 µg/mL (≈ 0.041 µM) in the data set with Escherichia coli [5], 0.03 µg/mL (≈ 0.082 µM) in the data set on Staphylococcus aureus [6] and 0.06 µg/mL (≈ 0.164 µM) in the data set with Enterococcus faecalis. The median effective dose (ED50) in the data set with Escherichia coli [2] is 2.8 mg/kg; with Staphylococcus aureus [3], 9.6 mg/kg; with Pseudomonas aeruginosa [4] it was 38 mg/kg.

In the case of `CCn1cc(C(=O)O)c(=O)c2c(N)c(F)c(N3C[C@H](N)[C@H]3C)c(F)c21`, the MIC in the data set on Morganella morganii worked out at 0.06 µg/mL (≈ 0.17 µM); in [1], 0.25 µg/mL (≈ 0.71 µM); with Bacillus subtilis, 0.06 µg/mL (≈ 0.17 µM); with Bacillus cereus, 0.25 µg/mL (≈ 0.71 µM); in the data set on Klebsiella pneumoniae, 0.25 µg/mL (≈ 0.71 µM); with Proteus vulgaris it was 0.25 µg/mL (≈ 0.71 µM). Besides, the minimum inhibitory concentration (MIC) amounted to 0.06 µg/mL (≈ 0.17 µM) in the data set with Enterobacter cloacae; 0.25 µg/mL (≈ 0.71 µM) in the data set with Escherichia coli [5]; 0.12 µg/mL (≈ 0.341 µM) with Staphylococcus aureus [6]; 0.25 µg/mL (≈ 0.71 µM) with Enterococcus faecalis; 0.5 µg/mL (≈ 1.42 µM) in the data set with Pseudomonas aeruginosa [8]. In addition, the AUC in data set [7] was 12500 ng·h/mL.

Consider `C[C@@H]1[C@@H](N)CN1c1c(F)cc2c(=O)c(C(=O)O)cn(-c3ccc(F)cc3F)c2c1F`, for which the MIC in the data set with Morganella morganii is 0.25 µg/mL (≈ 0.593 µM); in [1] it was 0.12 µg/mL (≈ 0.285 µM); in the data set on Bacillus subtilis it was 0.06 µg/mL (≈ 0.142 µM); in the data set with Bacillus cereus it was 0.12 µg/mL (≈ 0.285 µM); with Klebsiella pneumoniae, 0.06 µg/mL (≈ 0.142 µM); in the data set with Proteus vulgaris, 0.5 µg/mL (≈ 1.19 µM). Besides, the MIC in the data set with Enterobacter cloacae was 0.06 µg/mL (≈ 0.142 µM); in the data set with Escherichia coli [5], 0.06 µg/mL (≈ 0.142 µM); with Staphylococcus aureus [6], 0.12 µg/mL (≈ 0.285 µM); with Enterococcus faecalis, 1 µg/mL (≈ 2.37 µM); with Pseudomonas aeruginosa [8] it was 0.5 µg/mL (≈ 1.19 µM). Besides, the ED50 in the data set on Escherichia coli [2] stood at 3 mg/kg; in the data set with Staphylococcus aureus [3], 11.2 mg/kg; with Pseudomonas aeruginosa [4] it was 98 mg/kg.

Consider `C[C@@H]1[C@@H](N)CN1c1nc2c(cc1F)c(=O)c(C(=O)O)cn2C1CC1`, for which the MIC in the data set on Morganella morganii came out at 0.25 µg/mL (≈ 0.752 µM); in data set [1] it was 0.25 µg/mL (≈ 0.752 µM); with Bacillus subtilis it was 0.06 µg/mL (≈ 0.181 µM); in the data set on Bacillus cereus, 0.25 µg/mL (≈ 0.752 µM); in the data set on Klebsiella pneumoniae, 0.06 µg/mL (≈ 0.181 µM); in the data set on Proteus vulgaris, 0.5 µg/mL (≈ 1.5 µM). The MIC in the data set on Enterobacter cloacae was 0.12 µg/mL (≈ 0.361 µM); in the data set on Escherichia coli [5], 0.12 µg/mL (≈ 0.361 µM); in the data set on Staphylococcus aureus [6], 0.5 µg/mL (≈ 1.5 µM); in the data set on Enterococcus faecalis it was 2 µg/mL (≈ 6.02 µM); in the data set on Pseudomonas aeruginosa [8], 2 µg/mL (≈ 6.02 µM). Moreover, the exposure (AUC) in data set [7] was determined as 22300 ng·h/mL.

Consider `C[C@@H]1[C@@H](N)CN1c1cc2c(cc1F)c(=O)c(C(=O)O)cn2C1CC1`, for which the MIC with Morganella morganii turned out to be 0.5 µg/mL (≈ 1.51 µM); in [1] it was 1 µg/mL (≈ 3.02 µM); in the data set with Bacillus subtilis, 0.25 µg/mL (≈ 0.754 µM); in the data set on Bacillus cereus it was 1 µg/mL (≈ 3.02 µM); in the data set with Klebsiella pneumoniae, 0.25 µg/mL (≈ 0.754 µM); in the data set with Proteus vulgaris, 1 µg/mL (≈ 3.02 µM). Besides, the MIC in the data set with Enterobacter cloacae worked out at 0.25 µg/mL (≈ 0.754 µM); in the data set with Escherichia coli [5], 0.25 µg/mL (≈ 0.754 µM); in the data set with Staphylococcus aureus [6], 1 µg/mL (≈ 3.02 µM); with Enterococcus faecalis, 2 µg/mL (≈ 6.04 µM); in the data set with Pseudomonas aeruginosa [8], 4 µg/mL (≈ 12.1 µM). In [7], this compound gave an area under the curve (AUC) of 2200 ng·h/mL.

Take `CC1C(N)CN1c1c(F)c(N)c2c(=O)c(C(=O)O)cn(C3CC3)c2c1F` (stereo not given): the MIC with Morganella morganii worked out at 0.015 µg/mL (≈ 0.0412 µM); in data set [1], 0.015 µg/mL (≈ 0.0412 µM); in the data set on Bacillus subtilis, 0.015 µg/mL (≈ 0.0412 µM); with Bacillus cereus, 0.015 µg/mL (≈ 0.0412 µM); in the data set with Klebsiella pneumoniae, 0.015 µg/mL (≈ 0.0412 µM); with Proteus vulgaris it was 0.06 µg/mL (≈ 0.165 µM). Besides, the MIC was 0.015 µg/mL (≈ 0.0412 µM) with Enterobacter cloacae, 0.015 µg/mL (≈ 0.0412 µM) in the data set with Escherichia coli [5], 0.015 µg/mL (≈ 0.0412 µM) in the data set with Staphylococcus aureus [6] and 0.06 µg/mL (≈ 0.165 µM) in the data set with Enterococcus faecalis. The ED50 with Escherichia coli [2] stood at 4.2 mg/kg; with Staphylococcus aureus [3], 8.7 mg/kg; with Pseudomonas aeruginosa [4] it was 102 mg/kg.

As to `C[C@@H]1[C@@H](N)CN1c1c(F)cc2c(=O)c(C(=O)O)cn(C3CC3)c2c1Cl`, the MIC in the data set with Morganella morganii was determined as 0.25 µg/mL (≈ 0.683 µM); in data set [1] it was 0.5 µg/mL (≈ 1.37 µM); in the data set on Bacillus subtilis, 0.12 µg/mL (≈ 0.328 µM); with Bacillus cereus, 0.5 µg/mL (≈ 1.37 µM); in the data set on Klebsiella pneumoniae, 2 µg/mL (≈ 5.47 µM); with Proteus vulgaris it was 0.25 µg/mL (≈ 0.683 µM). Also, the MIC in the data set with Enterobacter cloacae worked out at 0.25 µg/mL (≈ 0.683 µM); in the data set with Escherichia coli [5], 0.25 µg/mL (≈ 0.683 µM); with Staphylococcus aureus [6], 0.5 µg/mL (≈ 1.37 µM); in the data set on Enterococcus faecalis it was 0.25 µg/mL (≈ 0.683 µM); in the data set on Pseudomonas aeruginosa [8], 4 µg/mL (≈ 10.9 µM). For the same compound, the ED50 was 18.4 mg/kg in the data set with Escherichia coli [2], 19.1 mg/kg in the data set on Staphylococcus aureus [3] and 147 mg/kg in the data set with Pseudomonas aeruginosa [4].
